SENP1 FRET inh: inhibitors of human SENP1 SUMO protease catalytic domain. recombinant SENP1 catalytic domain, CyPet-SUMO1-YPet FRET cleavage. inhibition, % at 10 µM. hit rate 0.21% among 360,000;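 active = inhibition at least 30% at 10 µM, raw YFP signal under a set limit, fluorescence ratio 0.5 to 1.5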;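 note: 0% = enzyme with DMSO and 100% = no enzyme wells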
Target sequence (Q9P0U3 419-644 limits assumed): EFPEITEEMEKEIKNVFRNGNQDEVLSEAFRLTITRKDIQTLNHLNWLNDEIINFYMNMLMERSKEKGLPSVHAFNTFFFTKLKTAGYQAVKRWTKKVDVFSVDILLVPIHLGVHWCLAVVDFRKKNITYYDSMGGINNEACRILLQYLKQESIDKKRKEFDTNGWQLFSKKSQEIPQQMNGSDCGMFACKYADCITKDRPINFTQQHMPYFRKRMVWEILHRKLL
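Test system: recombinant human SENP1 catalytic domain, His6-tagged / Medium: pH 8 Tris buffer with EDTA, NaCl, BME, BSA, NP40, catalase / Also added: SUMO1 FRET substrate flanked by Cypet and Ypet, 25 nM / Times: 50 min reaction at room temperature / Signal: FRET, CFP and YFP emission / Control set: no-enzyme low control and enzyme-plus-DMSO high control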
SENP6 inh: inhibitors of human SENP6 protease | Q9GZR1 | Recombinant SENP6 catalytic domain, aminoluciferin luminescence | inhibition, % at 10 µM | hit rate 1.8% among 330,000;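 active = inhibition above about 50% at the single tested dose, limit read from the data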;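 note: plate controls were DMSO wells with enzyme for no effect and DMSO wells lacking enzyme for full effect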
SENP8 block-1: inhibitors of human SENP8 protease; AID 602440; recombinant SENP8, Nedd8 substrate fluorescence; Q96LD8; inhibition, % at 20 µM; hit rate 0.64% among 360,000; in the data active = inhibition mostly above about 40%, no sharp cut-off; inactive = mostly below about 27%
SENP8 block-2: SENP8 protease inhibition; purified SENP8, Z-RLRGG-aminoluciferin cleavage, luminescence; inhibition, % at 10 µM; hit rate 1.2% among 330,000; Q96LD8; in the data active = inhibition above about 50%
SENP7 inh: blocks the human protease SENP7. Q9BQF6. recombinant SENP7, Z-RLRGG-aminoluciferin luminescence, 40 min. inhibition, % at 5 µM. hit rate 1.5% among 330,000. AID 434973;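 active = inhibition above about 50% at the single test dose, limit read from the data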;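 note: plate controls were DMSO with enzyme for no effect and no enzyme buffer wells for full effect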
Target sequence (Q9BQF6 706-1050 limits assumed): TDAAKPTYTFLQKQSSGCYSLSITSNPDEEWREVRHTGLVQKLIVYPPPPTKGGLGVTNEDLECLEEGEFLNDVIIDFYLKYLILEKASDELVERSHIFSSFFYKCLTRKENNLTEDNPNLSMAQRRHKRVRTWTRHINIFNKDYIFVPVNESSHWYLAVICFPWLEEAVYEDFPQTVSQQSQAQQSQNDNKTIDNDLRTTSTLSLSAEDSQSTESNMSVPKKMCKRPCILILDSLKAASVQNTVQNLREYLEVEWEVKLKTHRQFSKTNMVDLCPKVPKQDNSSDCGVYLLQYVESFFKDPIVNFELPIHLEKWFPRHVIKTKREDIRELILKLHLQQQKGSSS
HSP90 inh: inhibitors of HSP90 luciferase refolding in rabbit reticulocyte lysate; inhibition, % at 5.6 µM; luciferase refolding luminescence, 3 h; hit rate 0.91% among 290,000; AID 1789;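 active = inhibition above the screen-wide mean plus 3 SD, computed separately per campaign, cut at about 16% in these data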;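 note: 0% = DMSO wells and 100% = 60 µM geldanamycin wells; inhibitors lower the luminescence because luciferase stays unfolded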
SENP8 confirm: confirmation of human SENP8 protease inhibitors. hit rate 40% among 6,200. shares compounds with SENP7 inh. Recombinant SENP8, Z-RLRGG-aminoluciferin luminescence, 60 min. AID 488912. inhibition, % at 12.5 µM;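 active = mean inhibition across replicates above about 50%, limit read from the data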
SENP6 confirm: confirmation of human SENP6 protease inhibitors; shares compounds with SENP7 inh; recombinant SENP6, Z-RLRGG-aminoluciferin luminescence; inhibition, % at 12.5 µM; hit rate 58% among 6,200; AID 488915
SENP7 confirm: confirmation of human SENP7 protease inhibitors; shares compounds with SENP7 inh; recombinant SENP7, Z-RLRGG-aminoluciferin luminescence, 40 min; inhibition, % at 12.5 µM; hit rate 69% among 6,200; AID 488917
Casp3 select: selectivity test for SENP inhibitors: human caspase-3 inhibition | inhibition, % at 12.5 µM | hit rate 60% among 6,200 | shares compounds with SENP7 inh | purified caspase-3, Z-DEVD-aminoluciferin luminescence, 60 min;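 active = mean inhibition above about 50%, limit read from the data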;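 note: plate controls were enzyme with DMSO for no effect and wells without caspase-3 for full effect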
Target sequence (P42574 28-227 limits assumed): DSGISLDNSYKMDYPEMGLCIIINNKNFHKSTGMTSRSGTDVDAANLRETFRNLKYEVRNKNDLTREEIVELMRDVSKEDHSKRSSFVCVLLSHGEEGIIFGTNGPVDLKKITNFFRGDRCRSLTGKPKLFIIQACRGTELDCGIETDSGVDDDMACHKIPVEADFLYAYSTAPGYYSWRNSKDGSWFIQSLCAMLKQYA
Luc interf: interferes with luciferase luminescence in SENP counter-screen; shares compounds with SENP7 inh; Pre-incubated SENP8/Z-RLRGG-aminoluciferin, luciferase luminescence interference; inhibition, % at 12.5 µM; hit rate 39% among 6,200; AID 488919;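 active = mean inhibition above about 50% when retested at one dose, limit read from the data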;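 note: plate controls were DMSO wells with completed reaction for no effect and substrate without enzyme for full effect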
Active calls of the source: *; i = inactive; · = no result shown. Rows were chosen to be rich in hits. Some 2.9% of all compounds tested hit in one or more screens of this group.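 Rule for the calls, unless noted: active = mean inhibition above about 50% in the one-dose retest (limit read from the data); inactive = the rest.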

SMILES | SENP1 FRET inh | SENP6 inh | SENP8 block-1 | SENP8 block-2 | SENP7 inh | HSP90 inh | SENP8 confirm | SENP6 confirm | SENP7 confirm | Casp3 select | Luc interf
CCC(CC)N1CCN(S(=O)(=O)c2ccc(OC)cc2)CC1 | 1.7 | 11.1 | 14.3 | -1.1 | 5.1 | 1.1 | · | · | · | · | ·
O=C1CN(S(=O)(=O)c2cccc(C(=O)O)c2)c2ccccc2N1 | -41.1 | 10.4 | -49.1 | -8.7 | -20.5 | -2.3 | · | · | · | · | ·
CC(C)(C)C(=O)Nc1ccc2oc(-c3cc(F)c(F)cc3Cl)nc2c1 | 0.6 | -16.7 | i | -14.8 | -12.2 | 2.7 | · | · | · | · | ·
FC(F)Oc1ccc(C2N=C(c3ccccc3)NO2)cc1 (stereo not given) | -1.8 | 61.9* | -19.7 | 53.7* | 1.7 | 8.5 | 17.0 | 28.1 | 23.7 | 17.9 | 13.8
Cc1cccc(NC(=O)COc2ccc3oc4c(c3c2)CCCC4)n1 | 1.7 | -4.0 | -15.0 | -0.8 | 3.7 | -4.1 | · | · | · | · | ·
COc1ccc(OC)c(S(=O)(=O)N2CCCC(C(=O)NCCN3CCOCC3)C2)c1 (stereo not given) | 2.9 | -16.3 | 7.2 | -2.4 | -1.5 | -1.7 | · | · | · | · | ·
CCCc1cc(-c2ccc3c(c2)COc2c4ccccc4nn2-3)on1 | -1.8 | 93.0* | -195.6 | 89.3* | 90.8* | · | 24.8 | 36.5 | 38.0 | 64.4* | 11.7
COc1ccc(OC)c(NC(=O)Nc2nnc(COCCO)s2)c1 | 2.3 | · | -8.8 | · | · | · | · | · | · | · | ·
COc1ccc(OC)c2c(C)cc(N3CCN(C(=O)c4ccc(Cl)cc4)CC3)nc12 | -13.8 | 69.2* | -300.0 | 42.3 | 24.1 | 2.9 | 11.6 | 5.4 | 4.7 | 2.8 | -3.2
Cn1ncc2c(N3CCN(c4ccc(Cl)c(Cl)c4)CC3)ncnc21 | 1.4 | 2.5 | 1.2 | -8.8 | -3.9 | 2.7 | · | · | · | · | ·
Cc1ccc([N+](=O)[O-])cc1NC(=O)C[n+]1ccccc1 | 2.1 | -3.4 | 12.9 | -9.2 | 1.4 | -1.3 | · | · | · | · | ·
Cc1cc2nc(-c3cccc(NC(=O)c4ccc(Br)o4)c3C)oc2cc1C | -2.0 | -13.7 | -26.2 | 4.0 | -1.0 | 3.7 | · | · | · | · | ·
CCCCNc1c(-c2ccc(SC(C)CC)cc2)nc2ccccn12 (stereo not given) | -30.9 | 96.5* | -451.3 | 74.1* | 82.9* | · | 72.6* | 63.9* | 94.3* | 82.5* | 82.7*
Nc1nnc(-c2ccc(Cl)cc2Cl)s1 | -0.1 | 13.2 | -169.7 | 2.1 | 4.8 | -3.1 | · | · | · | · | ·
COc1ccc(C(=O)/C=C2\Sc3ccccc3N2C)cc1 | -127.2 | 4.7 | -377.4 | 47.6 | 52.9* | -0.4 | 74.1* | 76.6* | 92.4* | 76.9* | 15.7
Cc1ccc(NC(=O)COc2cccc(/C=C3\SC(=S)N(CCC(=O)O)C3=O)c2)cc1Cl | 2.0 | 65.8* | 32.9 | 47.0 | -0.8 | 0.3 | 12.8 | 42.0 | 61.3* | 21.4 | 1.8
Cc1noc(C)c1C(=O)Nc1nc2ccc(S(C)(=O)=O)cc2s1 | 0.0 | 66.0* | -183.3 | 38.1 | 62.2* | 2.0 | 59.9* | 55.5* | 84.6* | 84.8* | 61.5*
Cc1ccc(C2=NN(S(C)(=O)=O)C(c3cccs3)C2)cc1 (stereo not given) | 0.4 | 73.7* | 21.8 | 53.6* | 51.6* | -0.2 | 68.1* | 64.5* | 86.8* | 75.4* | 66.7*
C/C(=N\NC(=O)c1cccc2ccccc12)c1cccs1 | 2.0 | -7.5 | 10.1 | 1.5 | -0.1 | 1.2 | · | · | · | · | ·
COc1cccc(NC(=O)c2ccc3nc(C)c(N(C)Cc4ccc(NC(C)=O)cc4)n3c2)c1 | -4.9 | · | 6.7 | · | · | · | · | · | · | · | ·
COc1cc(/C=N/NC(=O)c2nc(C)cc(C)n2)ccc1O | 1.7 | -2.3 | 31.5 | 2.4 | 2.5 | 2.8 | · | · | · | · | ·
CC(NC(=O)CN1c2cccc3cccc(c23)S1(=O)=O)c1ccc(S(N)(=O)=O)cc1 (stereo not given) | 0.3 | -11.8 | -423.9 | -14.0 | 13.2 | · | · | · | · | · | ·
O=C(Cn1ncc(Cl)c(Cl)c1=O)c1ccc2c(c1)OCCO2 | 0.6 | 55.5* | -2.7 | 40.9 | 23.4 | · | 14.8 | 40.4 | 48.5 | 20.5 | 8.8
O=C(Nc1ccccc1F)c1c[nH]c(=O)[nH]c1=O | 0.2 | 51.2* | 27.6 | 23.2 | 28.6 | -0.3 | 40.2 | 34.7 | 69.7* | 75.6* | 49.1
Cc1ccc(C(C[N+](=O)[O-])c2c(C)[nH]n(-c3ccccc3)c2=O)cc1 (stereo not given) | -4.6 | 54.1* | 60.9* | 25.7 | 39.4 | 2.4 | 24.9 | 49.5 | 23.9 | 3.3 | 6.1
SMILES | SENP1 FRET inh | SENP6 inh | SENP8 block-1 | SENP8 block-2 | SENP7 inh | HSP90 inh | SENP8 confirm | SENP6 confirm | SENP7 confirm | Casp3 select | Luc interf
Cc1cc2[nH]c(=O)c(=O)[nH]c2cc1S(=O)(=O)Nc1cccc(Cl)c1 | 1.2 | 7.0 | -101.4 | 0.6 | 0.2 | 4.7 | · | · | · | · | ·
CCOC(=O)c1c(C)nc2cc(C)cc(C)n12 | -5.4 | -12.6 | -7.3 | -4.3 | 3.0 | -5.7 | · | · | · | · | ·
Clc1ccsc1-c1csc(-c2cccnc2)n1 | 1.4 | 68.9* | -94.5 | 31.7 | 45.0 | -0.6 | 25.8 | 42.9 | 82.0* | 13.9 | 12.2
C(=C\c1nnc(-c2cccs2)o1)/c1ccccc1 | 0.4 | 80.8* | -274.9 | 74.4* | 2.6 | 8.7 | 14.9 | 60.7* | 88.0* | 65.3* | 33.5
COC(=O)c1ccc(CC(=O)c2nc3ccccc3s2)cc1 | 1.3 | 91.5* | 29.9 | 78.6* | 4.1 | 1.8 | 6.3 | 17.3 | 15.7 | 3.8 | 1.2
Fc1cccc(Cl)c1/C=C/c1cnc2ccccc2n1 | -20.3 | 96.4* | -83.9 | 96.2* | 10.5 | 16.7* | 13.0 | 84.0* | 66.2* | 57.8* | 74.1*
COC(=O)c1sccc1N/N=C/c1ccc(OC)c(OC)c1OC | -1.5 | 20.8 | -404.8 | 2.3 | 3.2 | -5.5 | · | · | · | · | ·
Oc1ccc(N=Nc2ccccc2)cc1 | 0.9 | 82.4* | 28.7 | 73.6* | 67.9* | 11.3 | 80.7* | 79.5* | 91.2* | 56.6* | 82.6*
COc1ccc(S(=O)(=O)N2CCC(C(=O)NCCC(=O)Nc3ccc(Cl)cc3)CC2)cc1 | -1.2 | -6.9 | 13.0 | -15.8 | -12.7 | 0.3 | · | · | · | · | ·
COc1c(O)cc2oc(-c3ccc(O)cc3)cc(=O)c2c1O | -3.7 | 57.0* | 23.4 | 49.0 | 59.0* | · | 62.7* | 59.6* | 88.5* | 71.1* | 70.7*
Cc1ccccc1C(=O)Nc1ccc(C(=O)N/N=C/c2ccc(O)cc2)cc1 | 2.0 | -30.2 | -177.2 | -13.4 | -7.4 | -6.2 | · | · | · | · | ·
CN(Cc1ccccc1)C(=O)c1ccc(NC(=O)Cc2ccc(NC(=O)C3CCN(S(=O)(=O)c4cccc([N+](=O)[O-])c4)CC3)cc2)cc1 | -0.4 | · | 19.8 | · | · | · | · | · | · | · | ·

Assay outcomes: PubChem, several laboratories
